Calls of active or inactive are those of the source. No cut-off for these calls is given here.
What was measured:
[1] = molecular target: T1, NAD-dependent protein deacetylase sirtuin-3, mitochondrial (Homo sapiens) (UniProt Q9NTG7); assay: Activation of N-terminal his-tagged human SIRT3 (114 to 380 residues) expressed in Escherichia coli using ACS2-acK642 as substrate in presence of NAD+; settings: filed as activator
T1 sequence (whole entry): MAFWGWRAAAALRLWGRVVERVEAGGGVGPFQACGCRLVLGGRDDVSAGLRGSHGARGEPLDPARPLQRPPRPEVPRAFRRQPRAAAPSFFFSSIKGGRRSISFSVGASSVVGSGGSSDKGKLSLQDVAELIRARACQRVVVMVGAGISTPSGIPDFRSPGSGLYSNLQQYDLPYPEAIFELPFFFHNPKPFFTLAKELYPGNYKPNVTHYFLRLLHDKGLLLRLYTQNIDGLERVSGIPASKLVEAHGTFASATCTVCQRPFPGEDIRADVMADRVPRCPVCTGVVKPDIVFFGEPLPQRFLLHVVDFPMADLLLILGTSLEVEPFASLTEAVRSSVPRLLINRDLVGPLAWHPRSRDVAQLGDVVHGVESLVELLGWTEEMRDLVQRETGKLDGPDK
Summary of the method: (§1)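 Coupled continuous enzymatic assay (nicotinamidase/GDH-linked): 1.5 µM purified Sirt3 with 50 µM ACS2-acK642 peptide and 100 µM NAD+, compound at 10 µM, 100 µM or titrated, 5% DMSO final; fold deacetylation versus no-compound control.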

[2] = molecular target: T1, NAD-dependent protein deacetylase sirtuin-3, mitochondrial (Homo sapiens); assay: Activation of N-terminal his-tagged human SIRT3 (114 to 380 residues) expressed in Escherichia coli at 100 uM using ACS2-acK642 as substrate in presence of NAD+ by Mass spectrometry assay relative to control; settings: filed as activator
Summary of the method: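 Mass-spectrometric deacetylation assay using coupled-assay components (1.5 µM Sirt3, 50 µM peptide, 100 µM NAD+, compound 100 µM) in 50 mM Na-phosphate pH 7.8 plus 0.05 µg/µL PNCA to remove nicotinamide; product and substrate peptides quantified.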

[3] = molecular target: T1, NAD-dependent protein deacetylase sirtuin-3, mitochondrial (Homo sapiens); assay: Activation of N-terminal his-tagged human SIRT3 (114 to 380 residues) expressed in Escherichia coli assessed as fold activation at 10 to 100 uM using ACS2-acK642 as substrate in presence of NAD+; settings: filed as activator, dose 10-100 µM; summary of the method: as §1
[4] = molecular target: NAD-dependent protein deacylase sirtuin-5, mitochondrial (Homo sapiens) (UniProt Q9NXA8); assay: Activation of N-terminal his-tagged human SIRT5 (34 to 302 residues) expressed in Escherichia coli assessed as fold activation at more than 200 uM using CPS1-succ537 as substrate in presence of NAD+; settings: filed as activator
Chain of NAD-dependent protein deacylase sirtuin-5, mitochondrial (Homo sapiens) (Q9NXA8 37-310 limits assumed): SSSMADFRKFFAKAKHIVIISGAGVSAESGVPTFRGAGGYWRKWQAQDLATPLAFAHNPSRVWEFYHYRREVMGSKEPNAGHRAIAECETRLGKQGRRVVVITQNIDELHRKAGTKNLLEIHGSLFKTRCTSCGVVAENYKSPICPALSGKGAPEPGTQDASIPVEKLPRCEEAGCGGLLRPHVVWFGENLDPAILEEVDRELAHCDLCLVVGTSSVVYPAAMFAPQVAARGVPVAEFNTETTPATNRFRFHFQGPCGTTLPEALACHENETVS
Summary of the method: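 Sirt5 desuccinylation measured by coupled enzymatic assay: 1.5 µM enzyme, 50 µM CPS1-succK537 peptide, 100 µM NAD+, 5% DMSO final; compound titrated; fold activation relative to untreated reaction.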

[5] = molecular target: T1, NAD-dependent protein deacetylase sirtuin-3, mitochondrial (Homo sapiens); assay: Activation of SIRT3 in human MDA-MB-231 cells assessed as increase in GDH activity at 50 uM incubated for 4 hrs […]; format: cell-based; settings: filed as activator
Summary of the method: (§2)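 MDA-MB-231 cells given 50 µM compound for 4 h, or 4 h then re-dosed for a further 4 h; 10^6 cells lysed, supernatant mixed with glutamate/developer mix, 3 min at 37 °C, absorbance 450 nm, buffer blank subtracted; means ± SD, Student's t-test.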

[6] = molecular target: T2, NAD-dependent protein deacetylase sirtuin-2 (Homo sapiens) (UniProt Q8IXJ6); assay: Activation of N-terminal SUMO-tagged human SIRT2 (43 to 356 residues) expressed in Escherichia coli assessed as deacetylation of substrate at 100 uM using acetylated alpha tubulin-K2 as substrate in presence of NAD+; settings: filed as activator
T2 sequence (whole entry): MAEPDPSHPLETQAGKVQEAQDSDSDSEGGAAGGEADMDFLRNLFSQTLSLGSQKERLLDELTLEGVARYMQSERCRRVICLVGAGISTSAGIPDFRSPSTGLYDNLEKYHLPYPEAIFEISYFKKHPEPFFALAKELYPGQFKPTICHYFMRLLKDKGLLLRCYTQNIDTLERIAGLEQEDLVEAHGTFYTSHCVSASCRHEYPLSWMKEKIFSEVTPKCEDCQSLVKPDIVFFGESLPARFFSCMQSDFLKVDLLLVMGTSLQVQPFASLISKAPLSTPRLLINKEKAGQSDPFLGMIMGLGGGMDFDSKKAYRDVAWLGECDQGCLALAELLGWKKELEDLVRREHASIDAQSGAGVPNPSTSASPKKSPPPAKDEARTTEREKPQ
Summary of the method: (§3)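 Coupled enzymatic deacylation assay (nicotinamidase/GDH-coupled, continuous): 1.5 μM recombinant Sirtuin (expressed in E. coli, Ni-NTA purified, tag removed, size-exclusion purified) with 50 μM substrate peptide and 100 μM NAD+, without or with 10 μM or 100 μM 1,4-DHP, 5% final DMSO. Activity expressed relative to no-compound control.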

[7] = molecular target: T3, NAD-dependent protein deacetylase sirtuin-1 (Homo sapiens) (UniProt Q96EB6); assay: Activation of N-terminal his-tagged human SIRT1 expressed in Escherichia coli assessed as fold activation at 100 uM using p53-acK381 as substrate in presence of NAD+; settings: filed as activator; summary of the method: as §3
T3 sequence (whole entry): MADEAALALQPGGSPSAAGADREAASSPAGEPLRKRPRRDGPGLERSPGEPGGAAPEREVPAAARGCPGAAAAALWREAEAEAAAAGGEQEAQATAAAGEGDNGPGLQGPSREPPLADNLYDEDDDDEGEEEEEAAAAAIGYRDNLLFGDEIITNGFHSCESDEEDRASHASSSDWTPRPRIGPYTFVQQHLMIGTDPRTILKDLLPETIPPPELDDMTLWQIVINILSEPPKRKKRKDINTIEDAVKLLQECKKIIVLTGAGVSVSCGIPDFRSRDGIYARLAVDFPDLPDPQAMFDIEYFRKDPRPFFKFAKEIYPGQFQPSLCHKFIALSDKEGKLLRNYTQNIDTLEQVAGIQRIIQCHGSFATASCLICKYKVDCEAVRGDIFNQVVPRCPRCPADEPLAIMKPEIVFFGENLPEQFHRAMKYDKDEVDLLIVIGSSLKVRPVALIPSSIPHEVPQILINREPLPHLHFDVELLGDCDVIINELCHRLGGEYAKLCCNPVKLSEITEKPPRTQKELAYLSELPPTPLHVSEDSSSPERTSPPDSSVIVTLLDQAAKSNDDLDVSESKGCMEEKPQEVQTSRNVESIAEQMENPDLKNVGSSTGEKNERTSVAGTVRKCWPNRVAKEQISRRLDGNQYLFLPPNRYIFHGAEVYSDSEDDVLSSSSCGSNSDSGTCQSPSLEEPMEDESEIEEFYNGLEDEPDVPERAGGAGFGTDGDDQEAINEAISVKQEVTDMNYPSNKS

[8] = molecular target: T2, NAD-dependent protein deacetylase sirtuin-2 (Homo sapiens); assay: Activation of N-terminal SUMO-tagged human SIRT2 (43 to 356 residues) expressed in Escherichia coli assessed as deacetylation of substrate by measuring fold activation at 100 uM using acetylated alpha tubulin-K2 as substrate in presence of NAD+; settings: filed as activator; summary of the method: as §3
[9] = molecular target: NAD-dependent protein deacylase sirtuin-5, mitochondrial (Homo sapiens) (UniProt Q9NXA8); assay: Activation of N-terminal his-tagged human SIRT5 (34 to 302 residues) expressed in Escherichia coli assessed as fold activation at 10 to 100 uM using CPS1-succ537 as substrate in presence of NAD+; settings: filed as activator, dose 10-100 µM; summary of the method: as §3
[10] = molecular target: T3, NAD-dependent protein deacetylase sirtuin-1 (Homo sapiens); assay: Activation of N-terminal his-tagged human SIRT1 expressed in Escherichia coli assessed as fold activation at 10 to 100 uM using p53-acK381 as substrate in presence of NAD+; settings: filed as activator, dose 10-100 µM; summary of the method: as §3
[11] = molecular target: T4, NAD-dependent protein deacetylase sirtuin-3 (Mus musculus) (UniProt Q8R104); assay: Activation of SIRT3 in mouse MEF cells assessed as fold increase in mitochondrial mass at 25 uM incubated for 24 hrs by MT-DR staining based FACS assay; format: cell-based; settings: filed as activator
T4 sequence (whole entry): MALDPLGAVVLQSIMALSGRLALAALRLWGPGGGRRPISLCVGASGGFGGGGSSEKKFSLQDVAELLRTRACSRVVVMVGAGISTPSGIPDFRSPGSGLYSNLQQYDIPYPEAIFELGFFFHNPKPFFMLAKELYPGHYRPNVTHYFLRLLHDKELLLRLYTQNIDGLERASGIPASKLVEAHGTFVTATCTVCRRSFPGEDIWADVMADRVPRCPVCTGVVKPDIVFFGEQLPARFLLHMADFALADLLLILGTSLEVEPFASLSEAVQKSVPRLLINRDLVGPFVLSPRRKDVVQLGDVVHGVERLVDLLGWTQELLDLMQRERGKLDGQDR
Summary of the method: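 Wild-type and Sirt3 knock-out MEFs exposed to 25 µM compound for 24 h, then stained with 10 nM MitoTracker Deep Red for 30 min at 37 °C; mitochondrial mass by FACS; mean ± SD, n = 2.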

[12] = molecular target: T1, NAD-dependent protein deacetylase sirtuin-3, mitochondrial (Homo sapiens); assay: Activation of SIRT3 in human MDA-MB-231 cells assessed as increase in GDH activity at 50 uM incubated for 8 hrs […]; format: cell-based; settings: filed as activator; summary of the method: as §2
[13] = molecular target: T1, NAD-dependent protein deacetylase sirtuin-3, mitochondrial (Homo sapiens); assay: Activation of STAT3 protein level in human MDA-MB-231 cells assessed as STAT3 protein expression incubated for 24 hrs by Western blotting; format: cell-based; settings: filed as activator
[14] = molecular target: T1, NAD-dependent protein deacetylase sirtuin-3, mitochondrial (Homo sapiens); assay: Activation of SIRT3 in human MDA-MB-231 cells assessed as decrease in MnSOD-Lys68 acetylation level at 50 uM incubated for 16 hrs by Western blot analysis assay; format: cell-based; settings: filed as activator
Summary of the method: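 MDA-MB-231 cells (wild-type and Sirt3-knockdown) treated with 50 µM; 50 µg whole-cell lysate protein run on SDS-PAGE, blotted to PVDF, probed with anti-MnSOD-acK68 and anti-MnSOD, ECL detection; each blot done in triplicate.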

[15] = molecular target: T1, NAD-dependent protein deacetylase sirtuin-3, mitochondrial (Homo sapiens); assay: Activation of N-terminal his-tagged human SIRT3 (114 to 380 residues) expressed in Escherichia coli assessed as fold activation at 100 uM using ACS2-acK642 as substrate in presence of NAD+; settings: filed as activator; summary of the method: as §1
[16] = molecular target: T1, NAD-dependent protein deacetylase sirtuin-3, mitochondrial (Homo sapiens); assay: Activation of SIRT3 in human MDA-MB-231 cells assessed as increase in FdL deacetylation activity at 50 to 100 uM incubated for 3 hrs; format: cell-based; settings: filed as activator, dose 50-100 µM
Summary of the method: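 MDA-MB-231 cells (RPMI 1640, 10% FBS, 37 °C, 5% CO2) treated 3 h at 50 or 100 µM; 40 µg mitochondrial extract incubated with Fluor de Lys substrate 40 min 37 °C, then developer 10 min; fluorescence ex 360/em 460 nm, buffer background subtracted.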

CCOC(=O)C1=CN(C(=O)c2cc(OC)c(OC)c(OC)c2)C=C(C(=O)OCC)C1c1ccccc1
Activity [1]: Active | Activity [2]: 400% | fold change (FC) [3]: 5 | fold change (FC) [4]: 5 | Activity [5]: Active | Activity [6]: Active

CCOC(=O)C1=CN(C(=O)c2cc(OC)c(OC)c(OC)c2)C=C(C(=O)OCC)C1c1cccc(N)c1
fold change (FC) [7]: 4 | fold change (FC) [8]: 2.5 | fold change (FC) [9]: 3

CCOC(=O)C1=CN(Cc2ccccc2)C=C(C(=O)OCC)C1c1cnc2ccccc2c1
fold change (FC) [10]: 1.5 | Activity [11]: Active

CCOC(=O)C1=CN(C(=O)c2ccccc2)C=C(C(=O)OCC)C1c1ccccc1
Activity [12]: Active | fold change (FC) [10]: 1.5 | Activity [13]: Active | Activity [14]: Active | Activity [2]: 300% | fold change (FC) [15]: 3.5 | Activity [16]: Active

Source: ChEMBL document CHEMBL5108071, “Potent and Specific Activators for Mitochondrial Sirtuins Sirt3 and Sirt5” (J Med Chem, 2022)
